Assay [1] can be described thus: Inhibition of beta-lactamase CphA (unknown origin) expressed in Escherichia coli BL21(DE3) using imipenem as substrate by measuring substrate hydrolysis at 200 uM by spectrophotometric analysis.
A short description of assay [2]: Inhibition of beta-lactamase NDM1 (unknown origin) expressed in Escherichia coli BL21(DE3) using cefotaxime/nitrocefin as substrate by measuring substrate hydrolysis at 200 uM by spectrophotometric analysis.
Assay [3] in a line: Inhibition of beta-lactamase VIM4 (unknown origin) expressed in Escherichia coli BL21(DE3) using imipenem as substrate by measuring substrate hydrolysis at 200 uM by spectrophotometric analysis. The procedure, abridged:
(§1)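 Purified enzyme (overproduced in E. coli BL21(DE3), pET-9a; ion-exchange and gel filtration), 1-70 nM final. Reporter substrate 150 μM imipenem, read at 300 nm, 30 °C, 50 mM HEPES pH 7.5. Single-point screen at 100 or 200 μM; Ki from v0/vi vs [I] (0.5–1,000 μM final) assuming competitive inhibition, or Dixon plot. Triplicate.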

Assay [4] can be described thus: Inhibition of beta-lactamase VIM4 (unknown origin) expressed in Escherichia coli BL21(DE3) using imipenem as substrate by measuring substrate hydrolysis at 100 uM by spectrophotometric analysis. The procedure, abridged: as §1
The nature of assay [5]: Inhibition of beta-lactamase IMP-1 (unknown origin) expressed in Escherichia coli BL21(DE3) using imipenem as substrate by measuring substrate hydrolysis at 100 uM by spectrophotometric analysis. The procedure, abridged:
as §1

The nature of assay [6]: Inhibition of beta-lactamase NDM1 (unknown origin) expressed in Escherichia coli BL21(DE3) using cefotaxime/nitrocefin as substrate by measuring substrate hydrolysis at 100 uM by spectrophotometric analysis.
A short description of assay [7]: Inhibition of beta-lactamase L1 (unknown origin) expressed in Escherichia coli BL21(DE3) using nitrocefin as substrate by measuring substrate hydrolysis at 100 uM preincubated for 30 mins by spectrophotometric analysis. The procedure, abridged:
(§2)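 Enzyme 0.2–0.8 nM in 25 mM HEPES pH 7.5 with 50 μM ZnCl2 final, pre-incubated 30 min at 21 °C with inhibitor (100 μM screen). Nitrocefin 100 μM final, read at 482 nm, 30 °C. Residual activity vs three uninhibited samples; Ki (1–100 μM inhibitor) from Hanes linearization, competitive model. Triplicate.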

A short description of assay [8]: Inhibition of beta-lactamase CphA (unknown origin) expressed in Escherichia coli BL21(DE3) using imipenem as substrate by measuring substrate hydrolysis at 100 uM by spectrophotometric analysis. The procedure, abridged:
(§3)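 Enzyme 0.2–0.8 nM in 15 mM cacodylate pH 6.5, no added zinc, pre-incubated 30 min at 21 °C with inhibitor (100 μM screen). Imipenem substrate added from 10 mM stock; hydrolysis at 300 nm, 30 °C. Residual activity vs three uninhibited samples; Ki (1–100 μM inhibitor) by Hanes linearization, competitive model. Triplicate.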

The nature of assay [9]: Inhibition of beta-lactamase VIM2 (unknown origin) expressed in Escherichia coli BL21(DE3) using imipenem as substrate by measuring substrate hydrolysis at 100 uM by spectrophotometric analysis. The method, boiled down: as §1
Assay [10] in a line: Inhibition of beta-lactamase L1 (unknown origin) expressed in Escherichia coli BL21(DE3) using nitrocefin as substrate by measuring substrate hydrolysis at 200 uM preincubated for 30 mins by spectrophotometric analysis.
A short description of assay [11]: Inhibition of beta-lactamase VIM2 (unknown origin) expressed in Escherichia coli BL21(DE3) using imipenem as substrate by measuring substrate hydrolysis at 200 uM by spectrophotometric analysis. The method, boiled down: as §1
A short description of assay [12]: Inhibition of beta-lactamase VIM2 (unknown origin) expressed in Escherichia coli BL21(DE3) using imipenem as substrate by measuring substrate hydrolysis by spectrophotometric analysis. The procedure, abridged:
as §1

Assay [13] in a line: Binding affinity to beta-lactamase VIM-2 expressed in Escherichia coli BL21(DE3) assessed as association constant at 25 degC by isothermal titration calorimetry. The procedure, abridged:
(§4)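 VIM-2 (19 μM) in 10 mM HEPES-NaOH, 0.15 M NaCl, 50 μM ZnSO4, pH 7.5, DMSO matched to ligand (1-2% final). One 0.5 μl then 19 × 2 μl injections of compound (200-400 μM), 150 s apart, 25 °C. Buffer dilution heats subtracted; nonlinear least-squares fit for n, Ka, ΔH; compound concentration adjusted in fitting so n ≈ 1.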

Assay [14] can be described thus: Binding affinity to beta-lactamase VIM-2 expressed in Escherichia coli BL21(DE3) assessed as Gibbs free energy at 25 degC by isothermal titration calorimetry. The procedure, abridged: as §4
Assay [15] is described as follows: Binding affinity to beta-lactamase VIM-2 expressed in Escherichia coli BL21(DE3) assessed as change in entropy at 25 degC by isothermal titration calorimetry. The method, boiled down:
as §4

Assay [16] in a line: Inhibition of beta-lactamase IMP-1 (unknown origin) expressed in Escherichia coli BL21(DE3) using imipenem as substrate by measuring substrate hydrolysis at 200 uM by spectrophotometric analysis. The procedure, abridged:
as §1

A short description of assay [17]: Binding affinity to beta-lactamase VIM-2 expressed in Escherichia coli BL21(DE3) assessed as change in enthalpy at 25 degC by isothermal titration calorimetry. The method, boiled down: as §4
Assay [18] is described as follows: Binding affinity to beta-lactamase VIM-2 expressed in Escherichia coli BL21(DE3) assessed as dissociation constant at 25 degC by isothermal titration calorimetry. The procedure, abridged:
as §4

A short description of assay [19]: Inhibition of beta-lactamase VIM4 (unknown origin) expressed in Escherichia coli BL21(DE3) using imipenem as substrate by measuring substrate hydrolysis by spectrophotometric analysis. The method, boiled down: as §1
Assay [20] in a line: Inhibition of beta-lactamase VIM-4 (unknown origin) expressed in Escherichia coli LZ2310 assessed as potentiation of ampicillin antibacterial activity by measuring ampicillin induced diameter of inhibition zone at 40 uM incubated for 18 hrs by disk diffusion method (reference value: 6 mm). The procedure, abridged: (§5)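 Efflux-deficient E. coli LZ2310 (NorE, MdfA, AcrA knocked out) carrying pLB-II with the cloned MBL gene. Mueller-Hinton, CLSI disk diffusion; antibiotic disks (30 µg cefoxitin for VIM-2, 10 µg ampicillin for VIM-4, 30 µg ceftazidime for NDM-1/IMP-1) loaded with inhibitor in DMSO (≤15 µL). Zone diameter after 18 h, 35 ± 1 °C; DMSO and 220 µg EDTA controls. Triplicate.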

A short description of assay [21]: Inhibition of beta-lactamase NDM1 (unknown origin) expressed in Escherichia coli BL21(DE3) using cefotaxime/nitrocefin as substrate by measuring substrate hydrolysis by spectrophotometric analysis. The procedure, abridged: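 His-tagged enzyme from E. coli BL21(DE3) pET-15b, affinity-purified, 1-70 nM final. Reporter substrate 120 μM cefotaxime (260 nm) or 100 μM nitrocefin (482 nm), 30 °C, 50 mM HEPES pH 7.5. Inhibitor 0.5–1,000 μM final; competitive Ki from v0/vi vs [I] slope or Dixon plot. Triplicate.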

A short description of assay [22]: Inhibition of beta-lactamase L1 (unknown origin) expressed in Escherichia coli BL21(DE3) using nitrocefin as substrate by measuring substrate hydrolysis preincubated for 30 mins by spectrophotometric analysis. The method, boiled down:
as §2

The nature of assay [23]: Inhibition of beta-lactamase CphA (unknown origin) expressed in Escherichia coli BL21(DE3) using imipenem as substrate by measuring substrate hydrolysis by spectrophotometric analysis. The method, boiled down:
as §3

Assay [24] in a line: Inhibition of beta-lactamase VIM-2 (unknown origin) expressed in Escherichia coli LZ2310 assessed as potentiation of cefoxitin antibacterial activity by measuring cefoxitin induced diameter of inhibition zone at 40 uM incubated for 18 hrs by disk diffusion method (reference value: 14 mm). The method, boiled down: as §5
Assay [25] in a line: Inhibition of beta-lactamase NDM-1 (unknown origin) expressed in Escherichia coli LZ2310 assessed as potentiation of ceftazidime antibacterial activity by measuring ceftazidime induced diameter of inhibition zone at 40 uM incubated for 18 hrs by disk diffusion method (reference value: 15 mm). The procedure, abridged:
as §5

Assay [26] in a line: Inhibition of beta-lactamase IMP-1 (unknown origin) expressed in Escherichia coli BL21(DE3) using imipenem as substrate by measuring substrate hydrolysis by spectrophotometric analysis. The procedure, abridged: as §1
Assay [27] in a line: Inhibition of beta-lactamase IMP-1 (unknown origin) expressed in Escherichia coli LZ2310 assessed as potentiation of ceftazidime antibacterial activity by measuring ceftazidime induced diameter of inhibition zone at 40 uM incubated for 18 hrs by disk diffusion method (reference value: 9 mm). The method, boiled down: as §5

Active and inactive are the calls of the source. No cut-off for these calls is given here.

For `S=c1[nH]nc(-c2ccccc2)n1/N=C/c1ccccc1`, the inhibition result in [1], in assay [2], in assay [3], in assay [4], in assay [6] and in [7] was “inactive” in each case. Further, the inhibition entry in assay [8], in assay [9], in [10] and in assay [11] was “inactive” throughout. Further, the inhibition in [5] amounted to 60%.
Regarding `Oc1ccc(/C=N/n2c(-c3cccc(Br)c3)n[nH]c2=S)c(O)c1`, the inhibition constant (Ki) amounted to 620 nM in [12] and 13000 nM in [19]. Moreover, the Ka in assay [13] is 3.1 10^6/M. Also, in assay [14], the deltaG is -8.8 kcal/mol. In addition, the inhibition result in assay [5], in assay [7], in assay [16] and in [10] was “inactive” in each case. In addition, the inhibition in assay [6] turned out to be 45%. In addition, in assay [15], the -TdeltaS was -1.6 kcal/mol. Further, the deltaH in [17] was -10.4 kcal/mol. Moreover, the Kd in assay [18] worked out at 323 nM.
With `O=C(O)c1ccccc1/C=N/n1c(-c2cc(Cl)cc(Cl)c2)n[nH]c1=S`, the Ki in [12] is 3000 nM; in assay [21] it was 30000 nM; in [22], 3000 nM; in assay [23] it was 4000 nM; in assay [19], 800 nM. Also, the Ka in [13] was 1.2 10^6/M. For the same molecule, in assay [14], the deltaG was -8.2 kcal/mol. In assay [5], this molecule came in with an inhibition of 53%. For the same molecule, in assay [15], the -TdeltaS was 4.3 kcal/mol. Further, the inhibition zone (IZ) was 6 mm in assay [20] and 14 mm in [24]. In assay [17], the deltaH is -3.1 kcal/mol. Also, in assay [18], the Kd stood at 863 nM.
In the case of `COc1ccc(O)c(-c2n[nH]c(=S)n2/N=C/c2ccccc2C(=O)O)c1`, the Ki in assay [12] was 700 nM; in assay [21] it was 27000 nM; in assay [22], 9000 nM; in assay [23], 13000 nM; in assay [19], 500 nM. Moreover, the Ka in [13] was 2.6 10^6/M. Moreover, the deltaG in assay [14] was -8.7 kcal/mol. Moreover, the inhibition entry in assay [5] and in [16] was “inactive” each time. Moreover, in assay [15], the -TdeltaS came out at 2.4 kcal/mol. For the same molecule, the figures for the inhibition zone (IZ) in assay [20] and in assay [24] were 6 mm and 14 mm, respectively. In assay [17], the deltaH was -6.3 kcal/mol. In addition, the Kd in [18] is 389 nM.
For `O=C(O)c1ccccc1/C=N/n1c(-c2ccccn2)n[nH]c1=S`, the inhibition entry in assay [1], in assay [5], in [7], in assay [16], in [8] and in assay [9] was “inactive” each time. Also, the inhibition entry in assay [10] and in assay [11] was “inactive” in each case. For the same molecule, the inhibition amounted to 60% in assay [2] and 62% in [4].
In the case of `Oc1ccc(/C=N/n2c(-c3ccc(Cl)cc3)n[nH]c2=S)c(O)c1`, the inhibition entry in [1] and in assay [8] was “inactive” throughout. Besides, the inhibition came out at 63% in [4], 67% in assay [5] and 54% in assay [7]. The inhibition zone (IZ) in assay [25] was determined as 15 mm. The Ki in assay [21] was 3100 nM.
For `Oc1ccc(/C=N/n2c(-c3ccccc3O)n[nH]c2=S)c(O)c1`, the Ki in assay [12] came out at 2000 nM; in [23] it was 6000 nM; in assay [19], 500 nM. In addition, the Ka in [13] is 3.4 10^6/M. Moreover, the inhibition result in assay [2], in assay [5], in assay [6] and in assay [16] was “inactive” in each case. The deltaG in assay [14] was -7.5 kcal/mol. For the same molecule, the -TdeltaS in [15] is -2.1 kcal/mol. The molecule also had an inhibition in assay [7] of 31%. The inhibition zone (IZ) is 6 mm in assay [20] and 14 mm in assay [24]. For the same molecule, the deltaH in assay [17] is -9.6 kcal/mol. Further, the dissociation constant (Kd) in [18] was found to be 2980 nM.
As for `Cc1ccccc1-c1n[nH]c(=S)n1/N=C/c1ccc(O)c(C(=O)O)c1`, the Ki in [12] turned out to be 2000 nM; in assay [22] it was 13000 nM; in [19], 1400 nM. The Ka in assay [13] was 7.7 10^6/M. The deltaG in [14] is -8 kcal/mol. Further, the inhibition was determined as 45% in assay [5] and 39% in assay [8]. Also, the -TdeltaS in assay [15] was -1.1 kcal/mol. For the same molecule, the inhibition zone (IZ) in assay [20] amounted to 6 mm; in assay [24], 14 mm. For the same molecule, in [17], the deltaH is -9.1 kcal/mol. Further, in [18], the Kd came to 1300 nM.
Turning to `S=c1[nH]nc(-c2cc(Cl)cc(Cl)c2)n1/N=C/c1ccc(OCc2ccccc2)cc1`, the inhibition entry in [1], in assay [8], in assay [9] and in [11] was “inactive” in each case. Besides, the results for the inhibition zone (IZ) in [20] and in assay [27] were 6 mm and 9 mm, respectively. Also, the Ki in [22] came out at 18000 nM; in assay [26], 100 nM; in [19], 600 nM.
As for `Oc1ccc(/C=N/n2c(CC(c3ccccc3)c3ccccc3)n[nH]c2=S)c(O)c1`, the inhibition result in [1], in [3], in assay [4] and in [8] was “inactive” throughout. For the same molecule, the inhibition in assay [5] and in [7] was 35% throughout.
